The source made the active and inactive calls. The calls are words filed in the database; no cut-off is given here. Bounds are passed on as bounds.

The target in test [1] is T1, Pancreatic alpha-amylase (Sus scrofa, UniProt P00690).
T1 sequence (P00690 whole entry): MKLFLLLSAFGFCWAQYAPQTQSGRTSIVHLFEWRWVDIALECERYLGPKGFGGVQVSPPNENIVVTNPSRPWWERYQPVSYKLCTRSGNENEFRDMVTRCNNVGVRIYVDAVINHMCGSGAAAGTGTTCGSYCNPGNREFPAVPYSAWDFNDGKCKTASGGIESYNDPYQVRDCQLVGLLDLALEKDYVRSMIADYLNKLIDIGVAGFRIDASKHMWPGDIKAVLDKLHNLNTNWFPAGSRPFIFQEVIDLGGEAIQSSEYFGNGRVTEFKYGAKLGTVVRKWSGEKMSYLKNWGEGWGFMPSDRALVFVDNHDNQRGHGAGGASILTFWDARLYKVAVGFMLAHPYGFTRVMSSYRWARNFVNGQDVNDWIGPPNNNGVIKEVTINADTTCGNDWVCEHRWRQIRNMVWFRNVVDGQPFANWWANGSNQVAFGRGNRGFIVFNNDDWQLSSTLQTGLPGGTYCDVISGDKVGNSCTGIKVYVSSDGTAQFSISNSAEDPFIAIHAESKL
Nature of the test: Inhibition of porcine pancreatic alpha-amylase using soluble starch as substrate after 30 mins by Bernfeld method.

The target in test [2] is T1, Pancreatic alpha-amylase. Nature of the test: Inhibition of porcine pancreatic alpha-amylase using DP17 amylose as substrate preincubated for 5 mins followed by substrate addition by copper-bicinchoninate method.
Test [3] addresses Alpha-amylase type A isozyme (Hordeum vulgare, UniProt P00693). Nature of the test: Inhibition of recombinant barley alpha-amylase isozyme-1 using DP17 amylose as substrate preincubated for 5 mins followed by substrate addition by copper-bicinchoninate method.
Test [4] deals with T2, Alpha-amylase 1A (Homo sapiens) (UniProt P0DUB6).
T2 sequence (whole entry): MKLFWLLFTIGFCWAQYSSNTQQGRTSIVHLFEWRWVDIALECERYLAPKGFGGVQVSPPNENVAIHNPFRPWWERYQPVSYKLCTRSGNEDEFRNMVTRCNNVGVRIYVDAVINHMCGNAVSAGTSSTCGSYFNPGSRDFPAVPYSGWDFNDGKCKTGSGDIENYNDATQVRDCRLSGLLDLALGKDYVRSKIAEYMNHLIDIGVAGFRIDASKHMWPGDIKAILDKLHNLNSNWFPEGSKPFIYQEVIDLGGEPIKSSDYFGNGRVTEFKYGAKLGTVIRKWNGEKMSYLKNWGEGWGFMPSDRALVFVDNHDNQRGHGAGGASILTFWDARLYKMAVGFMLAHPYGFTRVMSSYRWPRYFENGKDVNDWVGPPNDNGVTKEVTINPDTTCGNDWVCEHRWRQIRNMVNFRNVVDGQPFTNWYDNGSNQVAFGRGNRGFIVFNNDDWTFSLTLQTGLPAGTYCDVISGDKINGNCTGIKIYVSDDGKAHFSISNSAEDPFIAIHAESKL
Nature of the test: Inhibition of human salivary alpha-amylase using GalG2CNP as substrate at 200 uM by UV-Vis spectrophotometric analysis. The method in brief:
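Single-concentration test at 200 μM inhibitor against human salivary α-amylase (2 nM) with GalG2CNP substrate, 50 mM MES pH 6.0 containing 5 mM Ca(OAc)2, 51.5 mM NaCl, 152 mM NaN3, 37°C. Chloronitrophenol liberation monitored continuously at 400 nm by UV-Vis spectrophotometry.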

For test [5], the target named is Heat shock protein HSP 90-beta (Homo sapiens, UniProt P08238). Nature of the test: Inhibition of HSP90 (unknown origin).
Heat shock protein HSP 90-beta, sequence (P08238 whole entry): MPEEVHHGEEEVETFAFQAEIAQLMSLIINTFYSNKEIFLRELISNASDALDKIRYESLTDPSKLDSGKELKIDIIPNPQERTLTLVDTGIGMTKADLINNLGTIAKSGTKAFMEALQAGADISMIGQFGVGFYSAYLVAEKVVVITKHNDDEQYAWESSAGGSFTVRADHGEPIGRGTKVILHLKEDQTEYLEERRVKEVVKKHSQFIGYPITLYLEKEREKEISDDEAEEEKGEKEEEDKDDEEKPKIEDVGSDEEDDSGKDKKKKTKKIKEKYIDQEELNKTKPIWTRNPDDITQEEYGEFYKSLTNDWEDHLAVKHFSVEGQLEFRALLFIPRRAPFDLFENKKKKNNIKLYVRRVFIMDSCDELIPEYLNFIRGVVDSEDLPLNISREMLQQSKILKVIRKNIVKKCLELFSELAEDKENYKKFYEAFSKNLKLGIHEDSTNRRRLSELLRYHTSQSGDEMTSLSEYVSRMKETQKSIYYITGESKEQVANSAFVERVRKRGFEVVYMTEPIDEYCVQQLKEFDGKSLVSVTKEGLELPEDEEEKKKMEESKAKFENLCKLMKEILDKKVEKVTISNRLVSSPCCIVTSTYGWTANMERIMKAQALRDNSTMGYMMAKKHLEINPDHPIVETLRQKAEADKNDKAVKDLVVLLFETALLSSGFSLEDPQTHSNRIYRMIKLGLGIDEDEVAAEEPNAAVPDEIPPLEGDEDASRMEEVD

Alpha-amylase type A isozyme, sequence (P00693 whole entry): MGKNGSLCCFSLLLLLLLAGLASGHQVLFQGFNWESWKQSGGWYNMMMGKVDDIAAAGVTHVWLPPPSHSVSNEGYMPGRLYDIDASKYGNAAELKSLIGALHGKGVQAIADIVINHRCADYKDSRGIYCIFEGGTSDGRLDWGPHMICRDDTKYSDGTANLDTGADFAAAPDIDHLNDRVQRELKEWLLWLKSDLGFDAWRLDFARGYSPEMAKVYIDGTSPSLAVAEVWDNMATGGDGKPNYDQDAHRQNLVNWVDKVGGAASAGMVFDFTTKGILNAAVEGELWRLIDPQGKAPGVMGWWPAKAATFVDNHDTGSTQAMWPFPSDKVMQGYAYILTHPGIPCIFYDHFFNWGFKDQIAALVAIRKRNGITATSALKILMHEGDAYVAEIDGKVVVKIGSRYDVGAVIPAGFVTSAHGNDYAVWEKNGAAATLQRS

One may read the Ki as a dissociation constant, usually derived from enzyme kinetics or from competition with a known ligand. As to `O=C(/C=C/c1ccccc1)c1ccccc1` [CHALCONE], in test [1], the inhibition constant (Ki) came out at 48 µM.
As to `O=S(=O)(O)O[C@@H](CO)[C@@H](O)CN1C[C@@H](O)[C@H](O)[C@H]1CO`, the Ki in test [2] and in test [3] was less than 10000 µM in each case.
The term IC50 denotes the midpoint of a concentration-inhibition curve. Low values mean greater potency in that assay, high ones weaker potency in that assay. Regarding `CCc1cc(C(=O)Cn2cnc3ccccc32)c(O)cc1O`, in test [4], the inhibition result is “inactive”. In addition, the IC50 in test [5] is more than 50 µM.

The values are drawn from ChEMBL document CHEMBL3616379, “From carbohydrates to drug-like fragments: Rational development of novel α-amylase inhibitors” (Bioorg Med Chem, 2015).
